What all share (assay type): functional, organism-based
For test [1], the system named is Plasmodium falciparum. The test is described as follows: Antimalarial activity against chloroquine-resistant Plasmodium falciparum Dd2 after 48 hrs. The following applies: Dd2, 48 h. Put shortly: (§1)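 P. falciparum asexual culture in RPMI 1640 with glucose, HEPES, hypoxanthine, 5% Albumax, bicarbonate and gentamicin, sorbitol-synchronized at ring stage when needed. DMSO stocks serially diluted twofold in medium and added to parasitized erythrocytes at 2% hematocrit. Incubation 48 h at 37 °C under 3% O2/4% CO2/93% N2. pLDH read-out with Malstat plus NBT/PES at 620 nm. Runs in duplicate on two occasions; IC50 fitted from dose–response curves.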

Test [2] relates to Plasmodium falciparum. The test is described as follows: Antimalarial activity against chloroquine-resistant Plasmodium falciparum W2 after 48 hrs by FACS analysis in presence of 10 % human serum. Conditions: W2, 48 h. Put shortly:
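W2 parasites grown in standard medium containing 10% human serum. Growth inhibition assay as in earlier published work, with parasite development scored by flow cytometry (FACS).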

Test [3] has as its system Plasmodium falciparum. The test is described as follows: Antimalarial activity against chloroquine-sensitive Plasmodium falciparum D10 after 48 hrs. The following applies: D10, 48 h. In outline:
as §1

`C#CCOc1ccc(/C=C/C(C)=O)cc1OC`: the concentration for half-maximal inhibition (IC50) in test [1] was 7.5 µM; in test [2], > 20 µM; in test [3], 9.7 µM.
`COc1ccc(C(=O)/C=C/c2ccc(OCc3cn([C@H]4C[C@H](n5cc(C)c(=O)[nH]c5=O)O[C@@H]4CO)nn3)c(OC)c2)cc1`: the IC50 in test [1] is 6.1 µM; in test [2] it was 8 µM; in test [3], 2.9 µM.
Consider `COc1ccc(C(=O)/C=C/c2ccc(OCc3cn([C@H]4C[C@H](n5cc(C)c(=O)[nH]c5=O)O[C@@H]4CO)nn3)c(OC)c2)c(OC)c1`, for which the IC50 in test [1] was 4.4 µM; in test [2], 5.4 µM; in test [3], 1.5 µM.
With `COc1cc(/C=C/C(=O)c2ccc(OC)c(OC)c2OC)ccc1OCc1cn([C@H]2C[C@H](n3cc(C)c(=O)[nH]c3=O)O[C@@H]2CO)nn1`, the IC50 in test [1] came out at 3.7 µM; in test [2], 5.4 µM; in test [3], 3.3 µM.
For `COc1ccc(/C=C/C(=O)c2ccc(OCc3cn([C@H]4C[C@H](n5cc(C)c(=O)[nH]c5=O)O[C@@H]4CO)nn3)c(OC)c2)c(OC)c1` the same measures were 11.8 µM, 9 µM and 10.2 µM.
For `COc1cc(C(=O)/C=C/c2ccc(OC)c(OC)c2OC)ccc1OCc1cn([C@H]2C[C@H](n3cc(C)c(=O)[nH]c3=O)O[C@@H]2CO)nn1`, the IC50 came out at 3.8 µM in test [1], 7.1 µM in test [2] and 5.4 µM in test [3].
As to `COc1cc(C(=O)/C=C/c2ccc(Cl)cc2Cl)ccc1OCc1cn([C@H]2C[C@H](n3cc(C)c(=O)[nH]c3=O)O[C@@H]2CO)nn1`, the IC50 is 1.9 µM in test [1], 8.4 µM in test [2] and 3.7 µM in test [3].
With `COc1cc(C(=O)/C=C/c2ccc(F)cc2)ccc1OCc1cn([C@H]2C[C@H](n3cc(C)c(=O)[nH]c3=O)O[C@@H]2CO)nn1`, the figures for the IC50 in test [1], in test [2] and in test [3] were 6.1 µM, 6.6 µM and 7.3 µM, respectively.
For `COc1cc(C(=O)/C=C/c2ccc(F)cc2F)ccc1OCc1cn([C@H]2C[C@H](n3cc(C)c(=O)[nH]c3=O)O[C@@H]2CO)nn1`, the IC50 in test [1] was found to be 4.8 µM; in test [2] it was 7.1 µM; in test [3] it was 3.9 µM.
For `COc1ccc(/C=C/C(=O)/C=C/c2ccc(OCc3cn([C@H]4C[C@H](n5cc(C)c(=O)[nH]c5=O)O[C@@H]4CO)nn3)c(OC)c2)cc1`, the results for the IC50 in test [1], in test [2] and in test [3] were 1.5 µM, 18.2 µM and 2.8 µM, respectively.
With `COc1ccc(/C=C/C(=O)/C=C/c2ccc(OCc3cn([C@H]4C[C@H](n5cc(C)c(=O)[nH]c5=O)O[C@@H]4CO)nn3)c(OC)c2)c(OC)c1`, the IC50 in test [1] was 1.2 µM; in test [2], 14.5 µM; in test [3] it was 1.3 µM.
For `COc1cc(/C=C/C(=O)/C=C/c2ccc(OC)c(OC)c2OC)ccc1OCc1cn([C@H]2C[C@H](n3cc(C)c(=O)[nH]c3=O)O[C@@H]2CO)nn1` the same measures were 2.4 µM, 8.3 µM and 1.3 µM.
As to `COc1cc(/C=C/C(=O)/C=C/c2ccc(Cl)cc2Cl)ccc1OCc1cn([C@H]2C[C@H](n3cc(C)c(=O)[nH]c3=O)O[C@@H]2CO)nn1`, the results for the IC50 in test [1], in test [2] and in test [3] were 1.7 µM, 9.1 µM and 1.4 µM, respectively.
Regarding `COc1cc(/C=C/C(=O)/C=C/c2ccc(F)cc2)ccc1OCc1cn([C@H]2C[C@H](n3cc(C)c(=O)[nH]c3=O)O[C@@H]2CO)nn1`, the IC50 in test [1] was determined as 2.6 µM; in test [3], 1.7 µM.
As for `COc1cc(/C=C/C(=O)/C=C/c2ccc(F)cc2F)ccc1OCc1cn([C@H]2C[C@H](n3cc(C)c(=O)[nH]c3=O)O[C@@H]2CO)nn1`, the IC50 in test [1] turned out to be 1.7 µM; in test [2] it was 12.4 µM; in test [3], 1.4 µM.
Consider `COc1ccc(/C=C/C(=O)/C=C/c2ccc(OCc3cn(-c4ccnc5cc(Cl)ccc45)nn3)c(OC)c2)c(OC)c1`, for which the IC50 in test [1] was 6.4 µM; in test [2], > 20 µM; in test [3], 5.1 µM.
As to `COc1cc(/C=C/C(C)=O)ccc1OCc1cn(-c2ccnc3cc(Cl)ccc23)nn1`, the figures for the IC50 in test [1] and in test [3] were 0.7 µM and 0.8 µM, respectively.
On to `COc1ccc(/C=C/C(=O)/C=C/c2ccc(OCc3cn(-c4ccnc5cc(Cl)ccc45)nn3)c(OC)c2)cc1`, for which the IC50 in test [1] was 2.1 µM; in test [2], 5.3 µM; in test [3], 3 µM.
On to `Clc1ccc2c(-n3cc(COc4ccccc4)nn3)ccnc2c1`, for which the IC50 in test [1] and in test [3] was > 20 µM in each case.
On to `COc1cc(C=O)ccc1OCc1cn(-c2ccnc3cc(Cl)ccc23)nn1`, for which the IC50 in test [1] and in test [3] was > 20 µM each time.
Regarding `C#CCOc1ccc(C(=O)/C=C/c2ccc(Cl)cc2Cl)cc1OC`, the IC50 in test [1] was 2.8 µM; in test [2], 5 µM; in test [3], 3.3 µM.
On to `C#CCOc1ccc(C(=O)/C=C/c2ccc(F)cc2)cc1OC`, for which the IC50 in test [1] was 7.7 µM; in test [2] it was > 20 µM; in test [3], 7.2 µM.
For `C#CCOc1ccc(C(=O)/C=C/c2ccc(F)cc2F)cc1OC` the same measures were 5.2 µM, 9.4 µM and > 20 µM.
Take `C#CCOc1ccc(/C=C/C(=O)/C=C/c2ccc(OC)cc2)cc1OC`: the IC50 in test [1] was 10.7 µM; in test [2] it was > 20 µM; in test [3], 11.8 µM.
As to `C#CCOc1ccc(/C=C/C(=O)/C=C/c2ccc(OC)cc2OC)cc1OC`, the IC50 in test [1] was 4 µM; in test [2] it was 18.9 µM; in test [3], 5.4 µM.
With `C#CCOc1ccc(/C=C/C(=O)/C=C/c2ccc(OC)c(OC)c2OC)cc1OC`, the IC50 in test [1] worked out at 1.4 µM; in test [2], 9.2 µM; in test [3], 0.9 µM.
Take `C#CCOc1ccc(/C=C/C(=O)/C=C/c2ccc(Cl)cc2Cl)cc1OC`: the IC50 in test [1] was 9 µM; in test [2] it was > 20 µM; in test [3] it was 9.2 µM.
In the case of `C#CCOc1ccc(/C=C/C(=O)/C=C/c2ccc(F)cc2)cc1OC`, the IC50 in test [1] amounted to 6.5 µM; in test [2], 21.5 µM; in test [3] it was 9.8 µM.
Turning to `C#CCOc1ccc(/C=C/C(=O)/C=C/c2ccc(F)cc2F)cc1OC`, the IC50 is 9.3 µM in test [1], > 20 µM in test [2] and 11.9 µM in test [3].
Regarding `COc1ccc(C(=O)/C=C/c2ccc(OCc3cn(-c4ccnc5cc(Cl)ccc45)nn3)c(OC)c2)cc1`, the IC50 in test [1] is 2.2 µM; in test [2], 5 µM; in test [3], 0.6 µM.
`COc1cc(C(=O)/C=C/c2ccc(Cl)cc2Cl)ccc1OCc1cn(-c2ccnc3cc(Cl)ccc23)nn1`: the values for the IC50 in test [1], in test [2] and in test [3] were 1.9 µM, 11.5 µM and 6 µM, respectively.
As for `COc1cc(/C=C/C(C)=O)ccc1OCc1cn([C@H]2C[C@H](n3cc(C)c(=O)[nH]c3=O)O[C@@H]2CO)nn1`, the figures for the IC50 in test [1] and in test [3] were 16.4 µM and 12 µM, respectively.
Turning to `[N-]=[N+]=Nc1ccnc2cc(Cl)ccc12`, the IC50 in test [1], in test [2] and in test [3] was > 20 µM in each case.
As for `C#CCOc1ccc(/C=C/C(=O)c2ccc(OC)cc2)cc1OC`, inhibition in test [1] was half-maximal at 13.5 µM (IC50).
Same read-out and setting: to `C#CCOc1ccc(/C=C/C(=O)c2ccc(OC)c(OC)c2OC)cc1OC` belongs 2.8 µM.
The same measure, in the same setting: to `C#CCOc1ccc(C(=O)/C=C/c2ccc(OC)c(OC)c2OC)cc1OC` belongs 2.4 µM.
In the case of `C#CCOc1ccc(C(=O)/C=C/c2ccc(OC)cc2OC)cc1OC`, the IC50 is 14.5 µM in test [1] and > 20 µM in test [3].

The term IC50 denotes the concentration at which inhibition is half-maximal.
